{
  "source": "ChEMBL document CHEMBL5653631",
  "about": "“A Potent and Selective ULK1 Inhibitor Suppresses Autophagy and Sensitizes Cancer Cells to Nutrient Stress” (iScience, 2018)",
  "key": {"[1]": {"biological_target": "Dual specificity protein kinase CLK4 (Homo sapiens) (UniProt Q9HAZ1)", "sequence (Q9HAZ1 whole entry, looked up)": "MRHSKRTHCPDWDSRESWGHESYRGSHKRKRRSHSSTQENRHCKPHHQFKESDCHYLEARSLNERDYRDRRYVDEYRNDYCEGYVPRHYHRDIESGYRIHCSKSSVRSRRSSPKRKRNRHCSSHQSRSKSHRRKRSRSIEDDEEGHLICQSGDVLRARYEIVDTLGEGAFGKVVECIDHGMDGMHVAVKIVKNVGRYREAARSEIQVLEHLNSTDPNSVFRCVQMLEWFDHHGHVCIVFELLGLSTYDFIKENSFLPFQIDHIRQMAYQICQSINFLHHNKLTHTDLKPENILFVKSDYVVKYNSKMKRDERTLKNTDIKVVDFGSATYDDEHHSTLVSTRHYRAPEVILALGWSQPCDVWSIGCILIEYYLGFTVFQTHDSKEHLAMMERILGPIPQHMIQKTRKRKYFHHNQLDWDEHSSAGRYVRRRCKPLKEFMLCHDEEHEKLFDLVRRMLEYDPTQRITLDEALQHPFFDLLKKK", "assay": "Inhibition of human recombinant CLK4 at 500 nM in presence of ATP by radiometric assay relative to control"}, "[2]": {"biological_target": "Tyrosine-protein kinase Fes/Fps (Homo sapiens) (UniProt P07332)", "sequence (P07332 whole entry)": "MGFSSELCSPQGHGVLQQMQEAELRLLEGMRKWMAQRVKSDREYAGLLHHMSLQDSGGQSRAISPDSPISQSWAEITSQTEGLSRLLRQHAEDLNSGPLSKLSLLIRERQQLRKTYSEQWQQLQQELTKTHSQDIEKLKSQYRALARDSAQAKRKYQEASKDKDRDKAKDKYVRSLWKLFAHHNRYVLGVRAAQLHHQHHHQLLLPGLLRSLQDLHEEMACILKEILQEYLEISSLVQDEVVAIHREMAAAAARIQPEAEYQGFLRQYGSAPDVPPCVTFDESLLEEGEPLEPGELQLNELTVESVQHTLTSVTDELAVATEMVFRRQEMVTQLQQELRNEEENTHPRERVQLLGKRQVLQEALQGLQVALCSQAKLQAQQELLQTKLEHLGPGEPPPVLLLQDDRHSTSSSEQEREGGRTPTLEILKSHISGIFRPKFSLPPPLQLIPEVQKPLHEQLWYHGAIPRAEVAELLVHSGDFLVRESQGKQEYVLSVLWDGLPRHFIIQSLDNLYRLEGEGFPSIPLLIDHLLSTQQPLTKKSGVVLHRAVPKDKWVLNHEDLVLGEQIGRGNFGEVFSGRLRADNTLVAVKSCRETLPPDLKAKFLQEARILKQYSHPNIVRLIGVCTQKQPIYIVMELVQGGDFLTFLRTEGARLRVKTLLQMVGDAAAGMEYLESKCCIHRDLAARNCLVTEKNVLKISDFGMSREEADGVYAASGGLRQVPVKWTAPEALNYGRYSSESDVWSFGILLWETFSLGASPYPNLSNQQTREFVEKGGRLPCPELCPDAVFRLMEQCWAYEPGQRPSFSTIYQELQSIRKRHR", "assay": "Inhibition of human recombinant FES at 500 nM related to control ULK1"}, "[3]": {"biological_target": "T1, Inhibitor of nuclear factor kappa-B kinase subunit alpha (Homo sapiens) (UniProt O15111)", "T1 sequence (whole entry)": "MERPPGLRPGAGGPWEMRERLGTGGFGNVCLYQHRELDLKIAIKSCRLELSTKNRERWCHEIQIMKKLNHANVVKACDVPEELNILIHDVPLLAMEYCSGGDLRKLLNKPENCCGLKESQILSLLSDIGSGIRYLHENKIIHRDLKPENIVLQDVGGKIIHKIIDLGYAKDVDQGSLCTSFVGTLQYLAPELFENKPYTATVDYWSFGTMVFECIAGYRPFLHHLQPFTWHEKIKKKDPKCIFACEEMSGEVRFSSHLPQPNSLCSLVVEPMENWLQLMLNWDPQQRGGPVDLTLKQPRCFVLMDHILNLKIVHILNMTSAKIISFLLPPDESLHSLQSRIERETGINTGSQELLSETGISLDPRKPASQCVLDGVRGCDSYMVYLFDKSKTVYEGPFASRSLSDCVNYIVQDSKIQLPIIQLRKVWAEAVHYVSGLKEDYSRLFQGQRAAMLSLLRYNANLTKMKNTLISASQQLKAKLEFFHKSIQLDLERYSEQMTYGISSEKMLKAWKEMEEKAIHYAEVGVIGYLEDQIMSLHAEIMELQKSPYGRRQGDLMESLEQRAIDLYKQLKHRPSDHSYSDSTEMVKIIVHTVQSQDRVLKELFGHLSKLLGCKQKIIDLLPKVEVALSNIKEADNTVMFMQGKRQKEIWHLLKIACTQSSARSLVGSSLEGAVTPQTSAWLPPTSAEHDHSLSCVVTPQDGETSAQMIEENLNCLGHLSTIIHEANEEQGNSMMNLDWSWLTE", "assay": "Inhibition of human recombinant IKKa at 500 nM related to control ULK1"}, "[4]": {"biological_target": "Calcium/calmodulin-dependent protein kinase type II subunit gamma (Homo sapiens) (UniProt Q13555)", "sequence (Q13555 whole entry)": "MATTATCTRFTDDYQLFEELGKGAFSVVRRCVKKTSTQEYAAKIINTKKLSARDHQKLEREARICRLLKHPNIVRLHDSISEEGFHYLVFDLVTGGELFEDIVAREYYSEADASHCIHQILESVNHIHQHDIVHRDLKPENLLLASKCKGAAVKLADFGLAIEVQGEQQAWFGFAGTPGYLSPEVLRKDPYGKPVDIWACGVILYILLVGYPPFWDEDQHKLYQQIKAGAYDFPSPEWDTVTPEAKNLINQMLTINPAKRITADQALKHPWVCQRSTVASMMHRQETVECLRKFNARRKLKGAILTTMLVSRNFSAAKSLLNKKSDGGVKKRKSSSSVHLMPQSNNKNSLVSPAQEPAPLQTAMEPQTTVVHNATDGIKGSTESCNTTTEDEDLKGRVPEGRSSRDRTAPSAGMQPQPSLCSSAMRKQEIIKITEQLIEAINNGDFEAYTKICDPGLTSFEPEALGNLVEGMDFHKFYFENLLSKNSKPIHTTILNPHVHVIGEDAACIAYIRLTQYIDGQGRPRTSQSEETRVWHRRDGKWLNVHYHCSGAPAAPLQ", "assay": "Inhibition of human recombinant CaMK2g at 15 nM in presence of ATP by radiometric assay relative to control"}, "[5]": {"biological_target": "T2, Serine/threonine-protein kinase ULK1 (Homo sapiens) (UniProt O75385)", "T2 sequence (whole entry)": "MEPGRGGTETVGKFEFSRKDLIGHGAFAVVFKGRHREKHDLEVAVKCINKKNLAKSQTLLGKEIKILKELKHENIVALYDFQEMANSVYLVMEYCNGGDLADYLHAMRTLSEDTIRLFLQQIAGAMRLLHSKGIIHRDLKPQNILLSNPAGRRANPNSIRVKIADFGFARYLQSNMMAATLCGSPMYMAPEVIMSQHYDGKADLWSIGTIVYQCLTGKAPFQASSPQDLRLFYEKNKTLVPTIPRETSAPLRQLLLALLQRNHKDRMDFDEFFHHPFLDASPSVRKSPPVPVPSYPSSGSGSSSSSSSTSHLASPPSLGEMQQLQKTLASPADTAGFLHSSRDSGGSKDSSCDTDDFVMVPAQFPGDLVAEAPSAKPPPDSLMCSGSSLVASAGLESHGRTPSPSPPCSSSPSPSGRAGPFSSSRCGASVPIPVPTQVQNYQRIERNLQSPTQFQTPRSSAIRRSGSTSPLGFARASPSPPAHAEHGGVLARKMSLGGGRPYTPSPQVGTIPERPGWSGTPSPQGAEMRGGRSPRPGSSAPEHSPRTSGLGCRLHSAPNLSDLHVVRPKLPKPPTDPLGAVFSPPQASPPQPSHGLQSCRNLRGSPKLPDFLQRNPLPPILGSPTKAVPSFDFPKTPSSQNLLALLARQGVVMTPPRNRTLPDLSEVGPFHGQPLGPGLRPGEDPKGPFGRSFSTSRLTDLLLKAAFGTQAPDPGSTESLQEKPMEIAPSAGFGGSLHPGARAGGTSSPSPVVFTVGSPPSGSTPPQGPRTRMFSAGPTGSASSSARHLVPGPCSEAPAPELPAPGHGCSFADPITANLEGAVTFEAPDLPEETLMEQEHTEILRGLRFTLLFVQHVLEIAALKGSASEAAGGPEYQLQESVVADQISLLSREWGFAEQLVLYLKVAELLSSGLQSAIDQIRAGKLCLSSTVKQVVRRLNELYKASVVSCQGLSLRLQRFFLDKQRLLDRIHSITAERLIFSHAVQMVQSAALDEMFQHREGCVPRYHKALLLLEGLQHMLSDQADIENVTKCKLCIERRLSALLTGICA", "assay": "Inhibition of human recombinant ULK1 at 15 nM in presence of ATP by radiometric assay relative to control"}, "U2OS": {"tested_on": "U2OS", "assay": "Inhibition of autophagy in human U2OS cells assessed as reduction in phagophore formation at 5 uM incubated for 2.5 hrs by Fluorescent microscopy based analysis", "type": "functional, cell-based", "summary_of_the_method": "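U2OS cells treated 2.5 hr with vehicle or 100 nM AZD8055, with or without 5 μM inhibitor; fixed and immunostained for endogenous ATG12; ATG12-positive puncta (phagophores) assessed by fluorescence microscopy.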"}, "[6]": {"biological_target": "T3, Serine/threonine-protein kinase A-Raf (Homo sapiens) (UniProt P10398)", "T3 sequence (whole entry)": "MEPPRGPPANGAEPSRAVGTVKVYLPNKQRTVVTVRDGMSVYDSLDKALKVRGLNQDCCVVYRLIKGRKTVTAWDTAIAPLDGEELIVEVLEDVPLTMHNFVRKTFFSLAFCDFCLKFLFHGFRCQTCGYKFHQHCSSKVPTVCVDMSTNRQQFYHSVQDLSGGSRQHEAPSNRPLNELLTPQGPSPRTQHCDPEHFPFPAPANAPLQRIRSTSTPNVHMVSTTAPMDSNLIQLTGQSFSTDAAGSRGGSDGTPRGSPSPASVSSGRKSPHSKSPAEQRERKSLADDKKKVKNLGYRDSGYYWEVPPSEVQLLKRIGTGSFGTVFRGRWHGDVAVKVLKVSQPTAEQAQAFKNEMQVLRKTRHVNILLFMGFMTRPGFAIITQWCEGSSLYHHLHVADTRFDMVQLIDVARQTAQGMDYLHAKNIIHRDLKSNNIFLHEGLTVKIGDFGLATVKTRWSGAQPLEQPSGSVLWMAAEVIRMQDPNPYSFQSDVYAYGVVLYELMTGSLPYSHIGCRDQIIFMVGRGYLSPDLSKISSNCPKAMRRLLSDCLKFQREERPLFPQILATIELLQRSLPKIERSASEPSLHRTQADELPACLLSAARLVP", "assay": "Inhibition of human recombinant ARAF at 40 nM in presence of ATP by radiometric assay relative to control", "summary_of_the_method": "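Panel of 327 recombinant human kinases, each assayed in vitro by radiometric activity assay in duplicate at a single inhibitor concentration per compound, chosen with reference to its ULK1 inhibition. Activity remaining was expressed as percent of vehicle control, and percent inhibition was calculated as 100 minus percent activity remaining.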"}},
  "note": "Active and inactive are the calls of the source. The calls are words filed in the database; no cut-off is given here.",
  "data": [
    {"smiles": "CNC(=O)c1ccccc1Oc1nc(Nc2cc(OC)c(OC)c(OC)c2)ncc1Br", "values": [
      {"measurement": "inhibition", "setting": "[1]", "result": 8, "unit": "%"},
      {"measurement": "fold change (FC)", "setting": "[2]", "result": 0.38},
      {"measurement": "fold change (FC)", "setting": "[3]", "result": 0.03}
    ]},
    {"smiles": "CC(C)[C@H](NC(=O)c1cc(-c2cnn3cc(-c4ccc(OCCN5CCCCC5)cc4)cnc23)cs1)C(F)(F)F", "values": [
      {"measurement": "inhibition", "setting": "[4]", "result": 22, "unit": "%"},
      {"measurement": "inhibition", "setting": "[5]", "result": 88, "unit": "%"}
    ]},
    {"smiles": "O=C(N[C@@H](C1CC1)C(F)(F)F)c1cc(-c2cnn3cc(-c4ccc(F)cc4)cnc23)cs1", "values": [
      {"measurement": "inhibition", "setting": "U2OS", "result": "Active"},
      {"measurement": "inhibition", "setting": "[6]", "result": 0, "unit": "%"}
    ]}
  ]
}
